Measured values reported in PubChem BioAssay.
The source made the active and inactive calls.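 How the source made its calls, unless noted: active means NADPH fluorescence slope more negative than the mean of all samples by about 3 SD, 99.7% confidence; inactive means the rest.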

Assays:
[1] = inhibitors of TNFa-induced NFkB p65 translocation, primary screen, imaging, HUVEC, MLSMR starter and 10KST1 sets (AID 438;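 active means inhibition above 20% together with a positive visual image hit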;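 further: compound added about 3h40 before a 20 min TNFalpha stimulation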;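 on inhibition: signal is the nuclear over cytoplasmic p65 intensity ratio per well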); settings: HUVEC TNFa-induced p65 nuclear translocation; cell count: measured here: nuclei count (cytotoxicity indicator), at 2.08 µM unless noted; inhibition: at 2 µM, stronger effect = higher value unless noted
[2] = inhibitors of E-selectin induction by TNFa, primary screen, imaging, HUVEC, immunofluorescence, MLSMR starter and 10KST1 sets (AID 487;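 active means visually confirmed hit in the image check and inhibition above 20%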;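 on inhibition: signal is fraction of cell area covered by stained E-selectin grains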;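 on nuclei count: 100% = median nuclei count of all wells on the same plate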); settings: HUVEC TNFalpha-induced E-selectin immunofluorescence imaging, at 2 µM; inhibition: stronger effect = higher value; nuclei count: measured here: cell number, toxicity
[3] = DUSP6 inhibitors restoring Erk phosphorylation by chemical complementation, primary imaging in DUSP6-transfected HeLa (AID 609;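 active means compounds giving at least 50% inhibition in the cell-based MKP-3 phosphatase rescue imaging test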;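 on inhibition: phospho-Erk level distribution per well compared with pooled transfected vehicle control wells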); settings: HeLa MKP-3 transfected, phospho-Erk imaging KS statistic, at 10 µM
[4] = biological target: Dual specificity protein phosphatase 6 (Homo sapiens) (UniProt Q16828); assay: as above; settings: HeLa MKP-3 transfected, phospho-Erk imaging KS statistic, at 10 µM, stronger effect = higher value
Sequence of Dual specificity protein phosphatase 6 (Homo sapiens) (Q16828 whole entry, looked up): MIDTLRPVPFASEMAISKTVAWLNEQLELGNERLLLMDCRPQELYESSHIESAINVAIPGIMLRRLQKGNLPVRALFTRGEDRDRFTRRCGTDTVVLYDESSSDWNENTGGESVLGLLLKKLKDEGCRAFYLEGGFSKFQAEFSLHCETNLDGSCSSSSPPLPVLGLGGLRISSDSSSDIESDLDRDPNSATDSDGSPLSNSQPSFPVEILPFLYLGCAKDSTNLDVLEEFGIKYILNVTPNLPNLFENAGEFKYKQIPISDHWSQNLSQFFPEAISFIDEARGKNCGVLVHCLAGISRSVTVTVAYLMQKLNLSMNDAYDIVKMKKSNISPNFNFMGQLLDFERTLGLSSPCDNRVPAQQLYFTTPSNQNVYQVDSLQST

[5] = biological target: Voltage-gated potassium channel subunit beta-2 (Rattus norvegicus) (UniProt P62483); assay: KvBeta enzyme negative modulators, primary screen, biochemical, NADPH fluorescence (AID 622;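 active means fluorescence slope higher than the sample average by over 3 SD, cut at about -0.22 in these data, passing the limit was not always enough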;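 further: slope of raw intensity against log time taken from 70 to 1610 s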); settings: recombinant KvBeta, 4-cyanobenzaldehyde reduction, at 10 µM, stronger effect = higher value
Sequence of Voltage-gated potassium channel subunit beta-2 (Rattus norvegicus) (P62483 whole entry, looked up): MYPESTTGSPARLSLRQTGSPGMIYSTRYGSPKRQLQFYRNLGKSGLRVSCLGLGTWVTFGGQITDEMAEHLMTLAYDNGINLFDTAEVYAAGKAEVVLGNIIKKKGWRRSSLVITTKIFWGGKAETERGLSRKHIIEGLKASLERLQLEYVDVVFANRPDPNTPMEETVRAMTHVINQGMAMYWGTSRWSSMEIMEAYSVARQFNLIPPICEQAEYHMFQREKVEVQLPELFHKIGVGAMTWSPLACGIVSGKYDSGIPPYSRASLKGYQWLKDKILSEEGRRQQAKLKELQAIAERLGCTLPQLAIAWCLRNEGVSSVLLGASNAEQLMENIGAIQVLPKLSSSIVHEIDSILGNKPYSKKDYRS

[6] = biological target: Voltage-gated potassium channel subunit beta-2 (Rattus norvegicus) (UniProt P62483); assay: KvBeta positive modulators, primary screen, biochemical, NADPH fluorescence (AID 623); settings: Recombinant KvBeta, NADPH fluorescence decrease slope, 10 min; at 10 µM; stronger effect = lower value;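 further: fluorescence intensity change per second fitted from 20 to 320 s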
[7] = biological target: Alpha-2C adrenergic receptor (Homo sapiens) (UniProt P18825); assay: modulators of alpha2C/GIRK thallium flux, primary screen, cell-based, HEK293 alpha2C/GIRK1/2 (AID 624;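 active means fluorescence slope after compound addition differing from the mean of all screened samples at 99.7% confidence, in either direction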;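 further: slope of fluorescence ratio to pre-addition baseline per second over 15 to 24 s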); settings: thallium flux BTC fluorescence, at 10 µM, actives lie on both sides
Sequence of Alpha-2C adrenergic receptor (Homo sapiens) (P18825 whole entry, looked up): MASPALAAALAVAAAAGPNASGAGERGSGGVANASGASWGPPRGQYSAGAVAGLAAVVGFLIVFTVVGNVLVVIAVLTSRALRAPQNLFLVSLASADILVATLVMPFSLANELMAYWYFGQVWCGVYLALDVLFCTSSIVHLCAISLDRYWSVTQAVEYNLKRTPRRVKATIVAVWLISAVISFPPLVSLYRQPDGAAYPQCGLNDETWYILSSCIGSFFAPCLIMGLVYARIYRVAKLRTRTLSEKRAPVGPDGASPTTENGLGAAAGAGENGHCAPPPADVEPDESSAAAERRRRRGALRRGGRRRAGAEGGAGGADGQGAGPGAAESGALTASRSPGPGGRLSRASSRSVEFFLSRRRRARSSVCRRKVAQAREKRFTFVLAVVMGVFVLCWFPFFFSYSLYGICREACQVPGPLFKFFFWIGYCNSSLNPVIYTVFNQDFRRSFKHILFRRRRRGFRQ

[8] = inhibitors of larval lipid processing in zebrafish, primary screen, whole organism, PED6 fluorescence, gall bladder and intestine (AID 686;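 active means a full or partial loss of lipid-probe fluorescence in the fish gall bladder, intestine or both, judged by eye; inactive means no fluorescence loss, or compound toxic to the fish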;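 further: larvae 5 to 7 days old with five fish per well; signal comes from phospholipase A2 cleavage of quenched PED6 carried via bile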); settings: Zebrafish larvae PED6 lipid processing, fluorescence scoring
Method in brief: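 Incubation: overnight exposure of larvae to compound plus PED6 / Test system: live zebrafish larvae aged 5-7 days, whole organism / Amount: 5 larvae per well / Read-out basis: visual per-well fluorescence inhibition score / Signal: visual fluorescence microscopy scoring of gall bladder, gut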

[9] = inhibitors of Chlamydomonas gravitaxis, primary screen, whole organism, Chlamydomonas reinhardtii, WT vs cilia-less mutant, absorbance, 96-well (AID 463189;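 active means inhibition at or above 50% relative to wild type and mutant plate controls; inactive means inhibition below 50%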;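 further: 0% = wild type cc124 cells in DMSO and 100% = ciliumless bld1 mutant cells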); settings: OD600 absorbance, 2 days, at 10 µM, stronger effect = higher value
[10] = measured here: cell density z-score
[11] = measured here: nuclear c-Myc green intensity z-score
[12] = measured here: nuclear pErk red intensity z-score, stronger effect = higher value

Row | SMILES | cell count [1] | inhibition [1] | inhibition [2] | nuclei count [2] [%] | z-score [3, 10] | z-score [3, 11] | z-score [3, 12] | inhibition [4] | fluorescence slope [5] | NADPH fluorescence slope [6] | slope [7] | outcome [8] | inhibition [9]
1 | COc1ccc(C(=O)CN2CCOCC2)cc1F | 662 | -8.3% (inactive) | -111% (inactive) | 168 | -0.933 | 0.019 | -0.631 | 5.57% (inactive) | -0.506 (inactive) | -5.2e-05 (inactive) | 0.0047 (inactive) | inactive | 0.889% (inactive)
2 | CC(=O)OC1(Cc2ccccc2)CN2CCC1c1ccccc12 (configuration not stated) | 574 | -15.2% (inactive) | -118% (inactive) | 130 | 0.311 | -0.615 | 0.994 | -9.91% (inactive) | -0.516 (inactive) | -4e-05 (inactive) | 0.00421 (inactive) | inactive | 14.3% (inactive)
3 | CCOc1ccccc1-n1c(O)c(C=Nc2ccc(N(CC)CC)cc2)c(=O)[nH]c1=O | 588 | -15.7% (inactive) | -43.1% (inactive) | 85.2 | 2.24 | -1.62 | -0.873 | 6.04% (inactive) | -0.43 (inactive) | -9.6e-06 (inactive) | 0.0078 (inactive) | inactive | 7.21% (inactive)
4 | O=C1c2ccccc2C(=O)N1Cc1nc2ccccc2c(=O)n1-c1cccnc1 | 485 | -17.5% (inactive) | 13.6% (inactive) | 113 | -1.74 | -0.21 | 1.85 | -4.27% (inactive) | -0.469 (inactive) | -1.2e-05 (inactive) | 0.00521 (inactive) | inactive | 6.55% (inactive)
5 | CCCCC1(CN2CCCC2=O)C(=O)NC(=O)NC1=O | 325 | -24.8% (inactive) | -135% (inactive) | 118 | 0.342 | -1.01 | -1.02 | 3.5% (inactive) | -0.467 (inactive) | 1.5e-05 (inactive) | 0.00649 (inactive) | inactive | 32.8% (inactive)
6 | C=CCn1c(O)c(C=Nc2ccc(N(CC)CC)cc2)c(=O)[nH]c1=O | 321 | 4.1% (inactive) | -65.7% (inactive) | 88.8 | -1.25 | 0.816 | -0.799 | -1.75% (inactive) | -0.321 (inactive) | -6.9e-05 (inactive) | 0.00606 (inactive) | inactive | 25.3% (inactive)
7 | COc1ccc(-n2c(SC)nc3ccccc3c2=O)cc1 | 594 | -3.7% (inactive) | -93.7% (inactive) | 134 | -0.0992 | -1.67 | -0.0859 | 4.25% (inactive) | -0.492 (inactive) | -0.000141 (inactive) | 0.00471 (inactive) | inactive | 12.5% (inactive)
8 | Cc1c(N=Cc2c(O)n(CCc3ccccc3)c(=O)[nH]c2=O)c(=O)n(-c2ccccc2)n1C | 613 | -20.6% (inactive) | -12.1% (inactive) | 104 | 1.02 | -1.15 | -0.939 | 14.4% (inactive) | -0.465 (inactive) | -1.6e-05 (inactive) | 0.00632 (inactive) | inactive | 41.8% (inactive)
9 | COCC(C)OC(=O)c1c(N)n(Cc2ccco2)c2nc3ccccc3nc12 (configuration not stated) | 433 | -9.3% (inactive) | -115% (inactive) | 147 | -0.578 | 0.931 | -0.00965 | -11.9% (inactive) | -0.0512 (inactive) | -2.8e-07 (inactive) | 0.0047 (inactive) | inactive | 7.25% (inactive)
